Source: PubChem
Rows were chosen to be rich in hits. Some 3.6% of all compounds tested hit in one or more screens of this group.
RAM network inh: yeast RAM network inhibition | S. cerevisiae dse1pr::URA3 reporter, 5-FOA growth OD615, 2 d; analog-sensitive cbk1-as2 kinase mutant strain | inhibition, % at 50 µM | actives 1.8% (n = 190,000) | AID 868;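 active means inhibition above a set limit, 3 SD over mean compound inhibition, cut at about 8.4% in these data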;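 further: 0% = DMSO-only wells with no growth and 100% = 10 µM 1-NA-PP1 full growth; inhibition rescues growth on 5-FOA so higher OD means more RAM inhibition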
Yeast growth inh: reduces growth of yeast BB579 in restrictive medium | actives 0.51% (n = 140,000) | inhibition, % at 10 µM | S. cerevisiae BB579 growth, OD615, 48 h | AID 804;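 active means inhibition above a set limit, 3 SD over the mean compound inhibition, cut at about 44% in these data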
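System: Saccharomyces cerevisiae DeaD strain BB579, replicative lifespan model yeast. Buffer or medium: restrictive glucose-based CSMM-D medium. Doses: one dose, 10 µM compound with 0.25% DMSO. Timing: 4 h preincubation and 48 h exposure at 30 °C. Detection: turbidity as optical density at 615 nm. Benchmarks: amphotericin B 10 µg/mL, positive.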
Measles CPE: protection of cells from measles virus; Measles virus-infected cells, CPE protection, absorbance; protection (pct of control), % at 4 µM; actives 1.5% (n = 140,000); in the data active means protection mostly above about 24%, no sharp cut-off; inactive means mostly below about 26%
Yeast lifespan up: yeast lifespan extension | S. cerevisiae growth with nicotinamide, OD615; deaD strain in restrictive glucose medium | inhibition of the nicotinamide effect, % at 10 µM | actives 0.68% (n = 130,000);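 active means inhibition above a set limit, placed 3 SD over the median of all compounds, cut at about 26% in these data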;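 further: 0% = nicotinamide-treated wells and 100% = cells grown without nicotinamide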
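assay system = DeaD-strain S. cerevisiae | measured by = absorbance at 615 nm | probe or stimulus = nicotinamide 1.5 mM | buffer or medium = CSMM-D glucose medium, restrictive | times = 48 h at 30 °C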
* = called active by the depositor; . = no result given.

SMILES | RAM network inh | Yeast growth inh | Measles CPE | Yeast lifespan up
O=C(CSc1nc2ccccc2s1)Nc1ccc(Cl)c(S(=O)(=O)N2CCOCC2)c1 | 9.9* | -51 | 22 | 3
CC(C)[C@H](NC(=O)Nc1cccc(Br)c1)C(=O)O | 0 | 14 | 28 | 5
CN(Cc1nc(Cc2ccccc2F)no1)Cc1cccc2ncccc12 | 1 | . | . | .
O=C(Nc1ccccn1)NC12CC3CC(CC(C3)C1)C2 | 1 | -51 | 6 | -17
COc1cc(C(=O)Nc2nc(-c3ccc(Cl)cc3)c(C)s2)ccc1OCC(=O)Nc1ccc(F)cc1 | 2 | -24 | 4 | -2
Clc1ccccc1-c1nnc(-c2ccc3c(c2)OCO3)o1 | 5 | . | . | .
CC(C)N1CCN(Cc2ccsc2)CC1CCO (configuration not stated) | 1 | . | . | .
CCCN(CCC)S(=O)(=O)c1ccc(C(=O)Nc2nc(-c3ccccc3)c(C(=O)OCC)s2)cc1 | 4 | -23 | 50* | -4
Cc1ccccc1Nc1nc(N)nc(CSc2nc3ccccc3s2)n1 | 2 | -20 | 2 | -5
COc1ccc(OC)c(NC(=O)C(=O)NNC(=O)COc2ccc(Br)cc2C)c1 | 4 | . | . | .
CCOC(=O)c1cnn2cc(-c3[nH]ncc3[N+](=O)[O-])cnc12 | 2 | -21 | 33* | 1
CCCNC(=O)[C@H](Cc1c[nH]c2ccccc12)NC(=O)c1ccccc1Cl | 1 | -5 | 32* | 1
CCOC(=O)CSC1=C(C#N)C(c2ccc(F)cc2)C(C(C)=O)=C(C)N1 (configuration not stated) | 3 | -28 | 3 | 1
CC1(C)CC(=O)C2=C(C1)OC(N)=C([N+](=O)[O-])C2c1cccs1 (configuration not stated) | 0 | -20 | 5 | 28*
O=C(O)/C=C\C(=O)NCc1cccnc1 | 3 | . | . | .
O=C(NC1CCCCC1)c1cc(-c2ccccn2)nc2ccccc12 | 4 | . | . | .
COc1ccc(C2=NN(C(C#N)c3ccc(OC)c(OC)c3)C(c3ccccc3)C2)cc1 (configuration not stated) | 8.5* | -17 | 2 | -15
O=C(OCC(=O)N1CCN(c2ccccc2)CC1)c1ccc[n+]([O-])c1 | 3 | . | . | .
O=C(Nc1nc(-c2ccc(Cl)s2)cs1)c1ccncc1 | 5 | 1 | 58* | -5
CCOC(=O)c1ccccc1-c1csc(N)n1 | 1 | . | . | .
COc1ccc(Cn2c(C)nnc2-c2cnn(C)c2N)cc1 | 1 | . | . | .
CC(C)CNC(=O)CSc1nnc(CN2CCCCCC2=O)n1-c1ccccn1 | 1 | 4 | 17 | 29*
Cc1noc(/C=C/c2cccs2)c1S(=O)(=O)N1CCC(C(=O)NCCCN2CCCC(C)C2)CC1 (configuration not stated) | 0 | . | . | .
COc1ccc(NC(=O)Nc2ccon2)c(OC)c1 | 0 | . | . | .
CC(=O)Nc1ccc(NC(=O)c2ccc(NS(=O)(=O)c3cc(C(C)(C)C)cc(C)c3C)cc2)cc1 | 10* | -42 | 2 | 3
SMILES | RAM network inh | Yeast growth inh | Measles CPE | Yeast lifespan up
Cc1ccc(-n2nnc3c(=O)n(CC(=O)N4CCC(C)CC4)cnc32)cc1 | -1 | 43* | 9 | -5
Cc1cccc(C(CC(=O)NCc2ccco2)c2ccccc2)c1O (configuration not stated) | 1 | . | . | .
Cc1cc(C)c2c(N=NN(C)C)[nH]nc2n1 | 0 | 73* | 10 | -8
COc1cc(-c2nnc(SCC(=O)c3ccc(C)cc3)o2)cc(OC)c1OC | 1 | -8 | 10 | -7
CCOC(=O)c1c(-c2ccc(C)cc2)csc1NC1=NS(=O)(=O)c2ccccc21 | 6 | -18 | 13 | 0
CCOC(=O)c1c(N)sc(C(=O)OC)c1C | -1 | . | . | .
COCCNC(=O)c1cc(C(=O)CC(C)C)c[nH]1 | 1 | . | . | .
Cn1cnnc1SCC(=O)Nc1nc(-c2ccccc2)cs1 | 1 | . | . | .
C=CCN1C(=O)/C(=C\c2ccc(Cl)cc2)N=C1SCC(=O)NC1CCCCC1 | 1 | -34 | 12 | -1
O=C1C2CCCN2C(=O)N1CCCCN1CCN(CCO)CC1 (configuration not stated) | 1 | -36 | 10 | 4
Cc1cc(Oc2nc3c(C)cccn3c(=O)c2/C=C(\C#N)S(=O)(=O)c2ccc(Cl)cc2)ccc1Cl | 6 | -14 | 11 | -1
Cc1onc(-c2ccccc2Cl)c1C(=O)NC(=S)Nc1ccccc1F | 11* | . | . | .
CC(C)C(C(=O)Nc1sc2c(c1C#N)CCCCC2)N1C(=O)c2ccccc2C1=O (configuration not stated) | 7 | -53 | 56* | -13
CCCn1c(N2CCN(CC(=O)NCc3cccs3)CC2)nc2ccccc21 | 0 | -8 | 61* | -6
COc1ccc(C2CC23N=C(c2ccccc2)OC3=O)cc1 (configuration not stated) | 0 | -14 | 43* | 45*
COc1ccc(N(C(=O)C(C)C)S(=O)(=O)c2cccc([N+](=O)[O-])c2)cc1 | 6 | . | . | .
CC1=CC(C)(C)N(S(=O)(=O)c2ccc(C)cc2)c2ccccc21 | 8.7* | -37 | -1 | 12
Cc1ccc(NC(=S)N2CCC(c3nc4ccccc4s3)CC2)cc1C | 2 | -12 | 29* | -25
Cc1cccc(/N=C/c2c(O)cc(C)oc2=O)n1 | 2 | -70 | 9 | 2
COc1ccccc1C(CC(=O)c1ccccc1)CC(=O)c1ccccc1 | 11* | . | . | .
COc1ccc(/C=C2/SC(=O)N(CCNC(=O)C3CCCN3C(=O)c3cccs3)C2=O)cc1 (configuration not stated) | 8 | -9 | 42* | -2
CCOc1cc(CNc2ccc(OC)cc2)cc(Br)c1OCC(=O)NC(C)(C)C | 2 | -14 | 5 | -23
Cc1cc(C(=O)CSc2nc(N)cc(N)n2)c(C)n1-c1cccc(F)c1 | 0 | -41 | 5 | 9
C/C(CC(=O)Nc1cc(C)cc(C)c1)=N\NC(=O)c1ccccn1 | -1 | -10 | 69* | -5
COc1ccc(NC(=O)c2cccc(S(=O)(=O)Nc3ccc(Br)cc3)c2)cn1 | 2 | -9 | 4 | -3
SMILES | RAM network inh | Yeast growth inh | Measles CPE | Yeast lifespan up
C=CCN(C(=O)c1ccccn1)C(C(=O)NCc1ccccc1)c1ccccc1F (configuration not stated) | 1 | . | . | .
CC1CCCC2(C1)NC(=S)N(c1ccccc1)N2 (configuration not stated) | -2 | 87* | 2 | -32
CC(C)Cn1cnc2c(c1=O)c1nc3ccccc3nc1n2Cc1ccc2c(c1)OCO2 | 3 | -12 | 58* | -15
COc1ccccc1-n1c(SCC(=O)Nc2cccc(C)c2)nc2c(c1=O)SCC2 | 4 | 5 | 47* | -10
C[C@@H](C(=O)NCc1ccc(S(C)(=O)=O)cc1)[C@H]1C[C@]1(C)[C@H](NC(=O)OCc1ccccc1)c1ccccc1 | 9.2* | -23 | 5 | 3
COc1ccc2cc(C3OCCO3)c(Cl)nc2c1 | 1 | . | . | .
CS(=O)(=O)N(Cc1ccc(C(=O)NCc2ccco2)cc1)c1ccccc1 | 2 | -14 | 34* | -27
COc1c2c(nc3ccccc13)OC(C(C)(O)COC(C)=O)C2 (configuration not stated) | 3 | -21 | 32* | -7
O=C(NNC(=O)c1cc(OCC(F)(F)F)ccc1OCC(F)(F)F)c1cccc(C(F)(F)F)c1 | 6 | -29 | 78* | -23
O=C1C2C(c3ccccc3)C=CC(c3ccccc3)C2C(=O)N1c1ccccn1 (configuration not stated) | 0 | -57 | 25 | 30*
